Results taken from ChEMBL document CHEMBL4028832, “Design and synthesis of 1,2,3-triazolo-phenanthrene hybrids as cytotoxic agents” (Bioorg Med Chem Lett, 2017).
The source made the active and inactive calls. No cut-off for these calls is given here.

Legend:
MDA-MB-231 = test: Cytotoxicity against human MDA-MB-231 cells after 48 hrs by MTT assay; format: functional, cell-based; conditions: MDA-MB-231, 48 h
Method in brief: (§1)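 The human cancer lines and mouse 4T1 breast cells were treated with compound for 48 h and assessed by MTT assay. IC50 is the concentration giving 50% inhibition. 5-Fluorouracil served as the MTT standard.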

MDA-MB-453 = test: Cytotoxicity against human MDA-MB-453 cells after 48 hrs by MTT assay; format: functional, cell-based; conditions: MDA-MB-453, 48 h; method in brief: as §1
HGC-27 = test: Cytotoxicity against human HGC27 cells after 48 hrs by MTT assay; format: functional, cell-based; conditions: HGC-27, 48 h; method in brief: as §1
A549 = test: Cytotoxicity against human A549 cells after 48 hrs by MTT assay; format: functional, cell-based; conditions: A549, 48 h; method in brief: as §1
BT-549 = test: Cytotoxicity against human BT549 cells after 48 hrs by MTT assay; format: functional, cell-based; conditions: BT-549, 48 h; method in brief: as §1
PC-3 = test: Cytotoxicity against human PC3 cells after 48 hrs by MTT assay; format: functional, cell-based; conditions: PC-3, 48 h; method in brief: as §1
HeLa = test: Cytotoxicity against human HeLa cells after 48 hrs by MTT assay; format: functional, cell-based; method in brief: as §1
4T1 = test: Cytotoxicity against mouse 4T1 cells after 48 hrs by MTT assay; format: functional, cell-based; conditions: 4T1, 48 h; method in brief: as §1
DU-145 = test: Cytotoxicity against human DU145 cells after 48 hrs by MTT assay; format: functional, cell-based; conditions: DU-145, 48 h; method in brief: as §1
Bos taurus = species: Bos taurus; test: Binding affinity to calf thymus DNA assessed as increase in viscosity at 5 uM by Rolling-ball viscometric method

| Activity (Bos taurus) | SMILES | IC50 (MDA-MB-231) [µM] | IC50 (MDA-MB-453) [µM] | IC50 (HGC-27) [µM] | IC50 (A549) [µM] | IC50 (BT-549) [µM] | IC50 (PC-3) [µM] | IC50 (HeLa) [µM] | IC50 (4T1) [µM] | IC50 (DU-145) [µM] |
| --- | --- | --- | --- | --- | --- | --- | --- | --- | --- | --- |
|  | COc1cc2cc(Cn3cc(COc4ccc(-c5ccccc5)cc4)nn3)c3cc(OC)c(OC)cc3c2cc1OC | > 20 | > 20 | > 20 | > 20 | > 20 | 12.5 | > 20 | 10.8 | > 20 |
|  | COc1cc2cc(Cn3cc(CO)nn3)c3cc(OC)c(OC)cc3c2cc1OC | 6.8 | 13.5 | > 20 | > 20 | 8.2 | > 20 | 18.3 | > 20 | > 20 |
|  | COc1cc2cc(Cn3cc(COc4ccc(OCc5ccccc5)cc4)nn3)c3cc(OC)c(OC)cc3c2cc1OC | > 20 | > 20 | 9.6 | > 20 | 14.3 | > 20 | 21.1 | 9.3 | > 20 |
|  | COc1ccc2c3c(c4cc(OC)c(OC)cc4c2c1)C[C@H]1CCCN1C3 [(-)-ANTOFINE] | 0.012 |  |  |  |  |  |  |  |  |
|  | COc1cc2cc(Cn3cc(CCO)nn3)c3cc(OC)c(OC)cc3c2cc1OC | > 20 | > 20 | 14.2 | > 20 | > 20 | > 20 | 17.2 | > 20 | > 20 |
| Active | COc1cc2cc(Cn3cc(CN4C(=O)c5ccc(C)cc5C4=O)nn3)c3cc(OC)c(OC)cc3c2cc1OC | 4.6 | 6.5 | 3.5 | 12.3 | 3.9 | 7.12 | 2.7 | 10 | 1.87 |
|  | COc1cc2cc(Cn3cc(COc4c(C)cc(C)cc4C)nn3)c3cc(OC)c(OC)cc3c2cc1OC | > 20 | 12.6 | > 20 | > 20 | 12.4 | > 20 | 17.6 | 6.2 | > 20 |
|  | C=CCc1ccc(OCc2cn(Cc3cc4cc(OC)c(OC)cc4c4cc(OC)c(OC)cc34)nn2)c(OC)c1 | > 20 | > 20 | 7.6 | > 20 | > 20 | > 20 | 7.12 | 7.3 | > 20 |
|  | COc1cc2cc(Cn3cc(CN4CCCc5ccccc54)nn3)c3cc(OC)c(OC)cc3c2cc1OC | > 20 | > 20 | > 20 | > 20 | > 20 | 13.9 | > 20 | > 20 | > 20 |
